Measured values as given in ChEMBL document CHEMBL1770119, “Synthesis and SAR of 4-(pyrazol-3-yl)-pyridines as novel c-jun N-terminal kinase inhibitors” (Bioorg Med Chem Lett, 2011).

Experiments:
Type in all cases: ADME, organism-based
Rattus norvegicus = test: Oral bioavailability in Sprague-Dawley rat at 2 mg/kg; details: in vivo
Procedure, shortened: (§1)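 Sprague-Dawley rats (n = 3) given 1 mg/kg IV and 2 mg/kg oral gavage. Blood taken into EDTA tubes at 5, 15, 30 min and 1, 2, 4, 6, 8 h; plasma obtained by centrifugation. Plasma proteins precipitated with acetonitrile; drug measured by LC-MS/MS. Parameters derived by noncompartmental analysis.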

[1] = Drug level in plasma of C57Bl6 mouse at 10 mg/kg, ip after 2 hrs; design: dose 10 mg/kg, route intraperitoneal; details: read-out: Drug uptake
Procedure, shortened: (§2)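 C57Bl6 mice (n = 3) dosed 10 mg/kg intraperitoneally; blood and brain collected 2 h later. Plasma and brain mixed with acetonitrile (1:5 v:v or w:v); brain broken up by probe sonication. Drug measured by LC-MS/MS against standards in plasma or in blank brain matrix.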

[2] = AUC in Sprague-Dawley rat at 2 mg/kg, po; design: dose 2 mg/kg, route oral; details: plasma; procedure, shortened: as §1
[3] = Drug level in brain of C57Bl6 mouse at 10 mg/kg, ip after 2 hrs; design: dose 10 mg/kg, route intraperitoneal; details: read-out: Drug uptake; procedure, shortened: as §2

Compound | F (Rattus norvegicus) [%] | concentration at 2 h [1] [µM] | AUC [2] [µM·h] | concentration at 2 h [3] [µM]
Cc1ccc(-c2ncn(-c3ccc(Nc4cc(-c5ccn(C)n5)c(F)cn4)cc3)n2)cn1 | 69 | 9 | 10 | 10.3
Cn1ccc(-c2cc(Nc3ccc(-n4cnc(-c5ccccn5)n4)cc3)ncc2F)n1 | 73 | 3.3 | 14.9 | 0.74

Further lines, results first:

F (Rattus norvegicus) [%] | concentration at 2 h [1] [µM] | AUC [2] [µM·h] | concentration at 2 h [3] [µM] | Compound
73 | 10.4 | 7.1 | 5.3 | Cc1nc(C)n(-c2ccc(Nc3cc(-c4ccn(C)n4)c(Cl)cn3)cc2)n1
51 | 9 | 6 | 1.4 | Cc1nc(C)n(-c2ccc(Nc3cc(-c4nn(C)cc4-c4ccc(F)cc4)ccn3)cc2)n1
75 | 6.6 | 45 | 3.5 | Cn1ccc(-c2cc(Nc3ccc(-n4cnc(N5CCOCC5)n4)cc3)ncc2Cl)n1
